Compound activity: PubChem, several laboratories
MPTP inh: permeability transition pore inhibition. inhibition, % at 10 µM. actives 1.4% (n = 360,000). isolated mouse mitochondria, Ca2+ swelling absorbance, 30 min;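 active means inhibition of 50% or more, scaled per plate between neutral and stimulator controls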
Jurkat NFkB inh: lowers PMA/ionomycin-induced NF-kB signal in Jurkat cells | actives 0.53% (n = 330,000) | PMA/ionomycin-induced NF-kB luciferase reporter, luminescence | inhibition, % at 4 µM | AID 435003; in the data active means inhibition above about 50%
697 NFkB inh: lowers PMA/ionomycin-induced NF-kB signal in 697 B cells; 697 B-cell NF-kB luciferase reporter, 16 h; inhibition, % at 4 µM; actives 0.33% (n = 330,000); AID 435022; in the data active means inhibition above about 35%
NR2E3 ag-1: human photoreceptor-specific nuclear receptor agonism. CHO-S Gal4-NCOR/VP16-NR2E3 two-hybrid, luciferase. inhibition of corepressor binding, % at 3.98 µM. actives 0.35% (n = 360,000);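 active means inhibition above the mean of all tested compounds plus 3 SD, cut at about 70% in these data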;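 further: higher means lower luciferase signal from less NR2E3 corepressor binding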
Target sequence (Q9Y5X4 whole entry, looked up, the tested form may be a part): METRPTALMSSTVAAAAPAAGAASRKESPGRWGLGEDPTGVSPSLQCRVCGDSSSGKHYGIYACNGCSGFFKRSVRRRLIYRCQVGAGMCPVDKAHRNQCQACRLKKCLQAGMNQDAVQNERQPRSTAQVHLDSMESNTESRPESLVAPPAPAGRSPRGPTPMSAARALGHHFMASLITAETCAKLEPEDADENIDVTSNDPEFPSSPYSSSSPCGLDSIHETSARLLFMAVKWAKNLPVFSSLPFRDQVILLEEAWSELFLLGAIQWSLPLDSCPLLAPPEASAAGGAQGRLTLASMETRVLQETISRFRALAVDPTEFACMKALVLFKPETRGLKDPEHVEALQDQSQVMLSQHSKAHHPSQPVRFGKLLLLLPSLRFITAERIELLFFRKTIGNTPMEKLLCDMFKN
NR2E3 ag-2: agonists of human nuclear receptor NR2E3. inhibition of corepressor binding, % at 4.78 µM. GST-NR2E3/biotin-RetCOR TR-FRET, 1536-well. actives 0.12% (n = 320,000). AID 2300;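 active means percent inhibition above the cutoff of mean plus 3 SD of all tested compounds, set per screening campaign, cut at about 20% in these data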
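Material – GST-tagged NR2E3 plus biotinylated RetCOR corepressor · Quantity – NR2E3 fusion 1.35 nM · Times – 5 h incubation at 4 °C · Medium – pH 7.5 Tris-based buffer · Technique – TR-FRET, Eu(K)-anti-GST donor, streptavidin-D2 acceptor, ex 340, em 617/671 nm · Benchmarks – high control biotin, low control 0.6% DMSO · Format – 1536-well plates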
aDG glyco up: alpha-DG glycosylation activation; Pro5-aDG cells, alpha-DG glycosylation AlphaScreen (IIH6); 0% Pro5, 100% B10-LARGE cell signal; activation, % at 10 µM; actives 0.22% (n = 360,000); AID 624168;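 active means activation of at least 8% versus controls, or a plate z-score of at least 8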;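 further: Pro5 are CHO cells carrying HIG-tagged alpha-DG that lacks glycosylation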
MPTP counter: mitochondrial membrane potential, counter-screen; inhibition, % at 10 µM; actives 78% (n = 5,000); shares compounds with MPTP inh; isolated mitochondria, Rhodamine 123 fluorescence; AID 624504; in the data active means inhibition above about 22%
MPTP abs DR: MPTP inhibition, dose response swelling confirmation. actives 58% (n = 780). isolated mitochondria swelling, absorbance. IC50, µM. AID 651561. shares compounds with MPTP inh; in the data active means IC50 below about 20 µM
MPTP cs DR: active in counter-screen for permeability transition pore inhibitors | shares compounds with MPTP inh | isolated mitochondria counterscreen, fluorescence read-out | IC50, µM | actives 49% (n = 780); in the data active means IC50 below about 80 µM
Of the large screens only hits and unclear results are named; the others gave an inactive call (follow-up assays come after a bar, where shown). Sampled rows, rich in hits. Any-hit rate of the full collection: about 2.4%.

Cc1c(NC(=O)c2cc3c(s2)CCCC3)c(=O)n(-c2ccccc2)n1C	none
CCNC(=S)Nc1ccc(Oc2ccccc2)cc1	none
CCc1cc2c(=O)c(-c3cnn(-c4ccccc4)c3)c(C)oc2cc1OCC(=O)Nc1cccc(C)c1	none
CN1CCN(c2ccc(CNS(=O)(=O)c3ccccc3)cc2)CC1	none
Cc1ccccc1N=Nc1c(O)[nH]c2ccccc12	none
Cc1cccnc1CN1CCN(C(=O)CCc2nnc(CCc3ccccc3)o2)CC1	none
Cc1c(CC(=O)Nc2ccc(Cl)cc2)sc2ccc(Cl)cc12	MPTP inh 87.6 | MPTP counter 90.7
Cc1cc(N/N=C/c2ccccc2Cl)nc(NCc2ccccc2)n1	none
O=C(Nc1ccc([N+](=O)[O-])cc1)Nc1ccc(Cl)cc1F	MPTP inh 99.8 | MPTP counter 100.8
CC(C)c1cccc(C(C)C)c1NC(=S)Nc1cccc(Cl)c1	MPTP inh 88 | MPTP counter 90
C/C=C/c1ccc(OCCCNC(C)CC)c(OC)c1 (stereo unspecified)	none
COc1ccc(OC(C)C(=O)Nc2ccc([N+](=O)[O-])cc2)cc1 (stereo unspecified)	none
CCOc1cc(/C=N/NC(=O)c2nnn(-c3nonc3N)c2C)ccc1OCc1ccc(F)cc1	none
Fc1nc(F)c(F)c(NCCCNc2c(F)c(F)nc(F)c2F)c1F	MPTP inh 92.6 | MPTP counter 94.5
CC1(C(=O)Nc2ccc3nc[nH]c3c2)CCN1C(=O)CCc1ccccc1 (stereo unspecified)	none (no result: Jurkat NFkB inh, 697 NFkB inh, NR2E3 ag-2)
O=[N+]([O-])c1ccc(N2CCN(Cc3cccc([N+](=O)[O-])c3)CC2)cc1	none
Cc1ccc(NC(=O)Nc2nnc(Cc3ccc([N+](=O)[O-])cc3)s2)cc1	none
Cc1nnc2n1N=C(c1ccc(F)cc1F)CS2	none
CC1CCN(CCCNC(=O)c2ccc3c(=O)n(Cc4ccc(Cl)cc4)c(=S)[nH]c3c2)CC1	MPTP inh 95.2 | MPTP counter inactive
O=C(COC(=O)c1ccc2ncsc2c1)NCc1ccccc1Cl	none (no result: NR2E3 ag-2)
Cc1ccc(S(=O)(=O)N2C[C@H]3N(C(=O)OC(C)C)N(C(=O)OC(C)C)C[C@H](OC(=O)NCc4ccccc4)[C@@]3(O)C2)cc1	none (no result: Jurkat NFkB inh, 697 NFkB inh, NR2E3 ag-2)
Cc1ccc(NC(=O)c2cc(-c3cccc(O)c3)on2)cc1C	MPTP inh 104.7 | MPTP counter 20.4
CC1(O)CC(c2ccc(Cl)cc2)=NN1C(=O)c1ccc([N+](=O)[O-])cc1 (stereo unspecified)	MPTP inh 73 | MPTP counter 81
Cc1ccc(C2C(C#N)=C(N)SC(N)=C2C#N)cc1	MPTP inh 54 (no result: Jurkat NFkB inh, 697 NFkB inh, NR2E3 ag-2) | MPTP counter 67
CC(=O)Nc1ccc(C)c([N+](=O)[O-])c1	none
Cc1ccc(NC(=O)c2cc3ccccc3cc2O)cc1	MPTP inh 70 | MPTP counter 73
COc1ccc(NC(=O)CNC(=O)c2nn(-c3ccc(OC)c(Cl)c3)c(=O)c3ccccc23)c(OC)c1	none
O=C(Nc1cccs1)Nc1ccc(Br)cc1F	MPTP inh 82.5 | MPTP counter 80.4
O=C(Nc1cccc([N+](=O)[O-])c1)c1ccc(CSc2ccccc2)cc1	MPTP inh 77.9 | MPTP counter 86.3
[O-][n+]1cc(Cl)cc(Cl)c1	none (no result: Jurkat NFkB inh, 697 NFkB inh, NR2E3 ag-2)
Cc1ccc(C2CC2C(=O)NNC(=S)Nc2ccc(Cl)cc2)cc1 (stereo unspecified)	MPTP inh 53 | MPTP counter 73
CCSc1nnc(NC(=O)NC(CC)(C(F)(F)F)C(F)(F)F)s1	MPTP inh 88 | MPTP counter 102
N#Cc1cc(C(=O)c2cc(F)ccc2O)cn(-c2nccs2)c1=O	MPTP inh 51.8 | MPTP counter 86.0
CC(=O)Nc1ccc(S(=O)(=O)Nc2cccc(-c3csc(C)n3)c2)cc1	none
COC(=O)C1=C(C(=O)OC)C2C=CC1C1C(OC(C)=O)C(OC(C)=O)C21 (stereo unspecified)	none (no result: Jurkat NFkB inh, 697 NFkB inh, NR2E3 ag-2)
CCCc1nn(-c2ccccc2)c2c1C(c1cccs1)C(C#N)=C(N)O2 (stereo unspecified)	none
Cc1ccc(S(=O)(=O)CC(=O)N(CCCN(C)C)c2nc3ccc(C)cc3s2)cc1	MPTP inh 90 | MPTP counter inactive | MPTP abs DR 4.5 | MPTP cs DR 75
CC(C)[C@H](NC(=O)OC(C)(C)C)c1nnc(SCC(=O)Nc2ccc(Br)cc2)o1	MPTP inh 82 | MPTP counter 53
CCOc1cc(/C=C(/NC(C)=O)C(=O)O)cc(Cl)c1OCc1ccc(Br)cc1	none
CCCCc1cc(=O)oc2cc(OCc3cc(OC)c(OC)c(OC)c3)c(Cl)cc12	MPTP inh 88 | MPTP counter inactive | MPTP abs DR 3 | MPTP cs DR 5
O=C(NC(NC(=S)Nc1ccc(Cl)cc1)C(Cl)(Cl)Cl)c1ccco1 (stereo unspecified)	MPTP inh 96 | MPTP counter 84
CCOc1ccc(S(=O)(=O)N2CCCC(C(=O)NCc3ccncc3)C2)cc1C (stereo unspecified)	none
O=C(Nc1ccc(Cl)cc1)Nc1cc([N+](=O)[O-])ccc1F	MPTP inh 93.0 | MPTP counter 93.0
CCOC(=O)c1c(NC(=O)CSc2nc3cccnc3n2C)sc(C(C)=O)c1C	MPTP inh 91.5 | MPTP counter inactive | MPTP abs DR 3.69 | MPTP cs DR 3.54
CCN1C(=O)CSC1=NC1C2CC3CC(C2)CC1C3 (stereo unspecified)	MPTP inh 77 | MPTP counter inactive | MPTP abs DR 8.1 | MPTP cs DR 36
O=C(NC1CCN(Cc2ccccc2)CC1)c1cccc(S(=O)(=O)Nc2cc(C(F)(F)F)ccc2Cl)c1	none
COc1ccc(CCNC(=O)c2coc3ccccc3c2=O)cc1	none
O=C1CCCc2nc3c(cc21)C(O)Oc1ccccc1-3 (stereo unspecified)	none
CCC(C)c1ccccc1N=Cc1ccc2c(c1)OCO2 (stereo unspecified)	MPTP inh 71.2 | MPTP counter inactive | MPTP abs DR inactive | MPTP cs DR inactive
CCCCCn1c(N)c(-c2nc3ccccc3s2)c2c([N+](=O)[O-])nn(C)c(=O)c21	MPTP inh 104 | MPTP counter inactive | MPTP abs DR inactive | MPTP cs DR <2.5
CC(=O)c1ccc(Oc2cc(-c3ccccc3)nc(-c3ccccc3)n2)cc1	MPTP inh 53 | MPTP counter inactive | MPTP abs DR inactive | MPTP cs DR inactive
